Published values gathered from unrelated publications.
Protocols differ between the studies behind these lines.
Target: Misshapen-like kinase 1 (MINK1, Homo sapiens, UniProt Q8N4C8)

SMILES	assay	conditions	remaining binding
N[C@@H]1CCN(c2nccc(-c3cnn4ncccc34)n2)C1	binding	1 µM	96%
O=C(Nc1cccnn1)N1CC(C/C=C/c2cncc(Oc3ccc(C(F)(F)F)cn3)n2)C1	cell-free assay, competition with immobilised ligand	1 µM	100%
COc1ccnn2ncc(-c3ccnc(N(C)C)n3)c12	binding	1 µM	81%
FC(F)(F)Oc1cccc(-c2cnc3ccc(-c4ccncc4)nn23)c1	binding, competition with immobilised ligand	5 µM	7.2%
C[C@H]1CCN(c2nccc(-c3cnn4ncccc34)n2)C1	binding	1 µM	71%
Cc1cnc(Nc2ccc(C(=O)N3CCC(N4CCCC4)CC3)cc2)nc1-c1cc2ccccc2s1	binding, competition with immobilised ligand	1 µM	40%
O=C(NCC1CCOCC1)c1n[nH]cc1NC(=O)c1c(F)cccc1F	binding, competition with immobilised ligand	1 µM	77%
Nc1ncc2c(n1)-c1c([nH]c3ccc(C#CC4CC4)cc13)CCCC2	binding, competition with immobilised ligand	1 µM	94%
CC(C)(O)c1cncc(-c2nc3ccc(F)cc3n2C2CC2)c1	cell-free assay, competition with immobilised ligand	1 µM	100%
COc1cnc(Nc2cccc(S(N)(=O)=O)c2)nc1N1CCN(c2ccccc2)C(=O)C1	binding, competition with immobilised ligand	1 µM	78%
c1cnn2ncc(-c3ccnc(N4CCC45COC5)n3)c2c1	binding	1 µM	68%
O=C(NC[C@@H]1[C@H]2CN(C(=O)OCc3cc(C(F)(F)F)cc(C(F)(F)F)c3)C[C@@H]12)c1ccc2[nH]nnc2c1	cell-free assay, competition with immobilised ligand	1 µM	72%
CN(c1nccc(-c2cnn3ncccc23)n1)C1CC1	binding	1 µM	100%
COc1cnc(Nc2cccc(S(N)(=O)=O)c2)nc1N1CCN(c2ccccc2)CC1	binding, competition with immobilised ligand	1 µM	76%
O=C(c1ccc(Nc2ncc(Cl)c(-c3cc4ccccc4s3)n2)cc1)N1CCC(N2CCCC2)CC1	binding, competition with immobilised ligand	1 µM	42%
CN(C)c1ncc(F)c(-c2cnn3ncccc23)n1	binding	1 µM	80%
O=C(Nc1cnc(Oc2ccc(F)cc2)nc1)N1CCc2ncccc2[C@@H]1c1ccc(F)cc1	cell-free assay, competition with immobilised ligand	1 µM	100%
O=C(c1ccc(Nc2nccc(-c3cc4ccccc4s3)n2)cc1)N1CCC(N2CCCC2)CC1	binding, competition with immobilised ligand	1 µM	57%
C[C@H](c1cccc(C#N)c1)n1cc(Cl)cc(C(N)=O)c1=N	cell-free assay, competition with immobilised ligand	1 µM	88%
C[C@@H](c1ccc(-n2cnc3c(N)ncnc32)cc1)N1CCc2nn(C)c(Cc3ccccc3)c2C1=O	binding, competition with immobilised ligand	0.1 µM	88%
CN(C)c1nccc(-c2cnc3ncccn23)n1	binding	1 µM	82%
CC(=O)C1=C(C)N(c2cccc(C(F)(F)F)c2)C(=O)N[C@@H]1c1ccc(C#N)nc1	cell-free assay, competition with immobilised ligand	1 µM	100%
